The source made the active and inactive calls. The rule behind the calls is not given here.

T2 sequence (P50406 whole entry): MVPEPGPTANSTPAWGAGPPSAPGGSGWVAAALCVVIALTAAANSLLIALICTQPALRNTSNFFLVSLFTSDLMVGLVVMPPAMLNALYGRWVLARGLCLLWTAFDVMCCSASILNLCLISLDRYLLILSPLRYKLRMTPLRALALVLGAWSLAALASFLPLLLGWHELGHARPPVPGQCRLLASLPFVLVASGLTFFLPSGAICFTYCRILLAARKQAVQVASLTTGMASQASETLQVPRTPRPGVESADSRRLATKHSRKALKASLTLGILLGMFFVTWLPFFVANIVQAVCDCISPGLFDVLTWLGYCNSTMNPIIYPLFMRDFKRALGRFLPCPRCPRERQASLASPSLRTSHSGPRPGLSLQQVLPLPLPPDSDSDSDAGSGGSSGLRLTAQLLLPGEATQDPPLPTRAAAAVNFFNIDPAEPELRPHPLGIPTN
Chain of 5-hydroxytryptamine receptor 4 (Homo sapiens) (Q13639 whole entry): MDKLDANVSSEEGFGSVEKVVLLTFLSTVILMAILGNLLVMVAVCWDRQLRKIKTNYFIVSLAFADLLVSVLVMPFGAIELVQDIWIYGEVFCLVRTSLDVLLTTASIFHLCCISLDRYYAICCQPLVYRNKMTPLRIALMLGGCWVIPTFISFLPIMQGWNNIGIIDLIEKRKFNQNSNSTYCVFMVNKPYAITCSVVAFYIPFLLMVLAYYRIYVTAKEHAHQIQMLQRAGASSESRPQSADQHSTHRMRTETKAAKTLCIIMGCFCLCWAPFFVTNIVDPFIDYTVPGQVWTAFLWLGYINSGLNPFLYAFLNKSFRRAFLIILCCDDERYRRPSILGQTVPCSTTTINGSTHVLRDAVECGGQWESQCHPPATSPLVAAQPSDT
Chain of Cytochrome P450 3A4 (P08684 whole entry): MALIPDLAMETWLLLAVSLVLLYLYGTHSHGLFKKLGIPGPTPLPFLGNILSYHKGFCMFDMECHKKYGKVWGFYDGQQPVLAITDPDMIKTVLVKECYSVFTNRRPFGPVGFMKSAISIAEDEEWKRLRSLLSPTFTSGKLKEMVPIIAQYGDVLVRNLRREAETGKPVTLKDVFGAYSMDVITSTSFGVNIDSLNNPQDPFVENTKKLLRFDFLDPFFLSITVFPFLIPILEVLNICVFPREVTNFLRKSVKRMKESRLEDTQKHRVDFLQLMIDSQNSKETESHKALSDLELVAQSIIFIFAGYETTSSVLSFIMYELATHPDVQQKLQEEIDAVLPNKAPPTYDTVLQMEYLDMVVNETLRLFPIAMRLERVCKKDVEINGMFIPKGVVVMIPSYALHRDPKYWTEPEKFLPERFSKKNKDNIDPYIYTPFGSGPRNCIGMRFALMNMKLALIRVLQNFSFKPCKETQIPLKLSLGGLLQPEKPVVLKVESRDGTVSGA

Tested on in the first series: not listed separately
Nature of the series: Apparent volume of distribution in Wistar rat at 10 mg/kg, iv by LC-MS/MS analysis. The note with it: in vivo, read-out: Vz. The class given is ADME, organism-based.
Take `CC(C)c1ccc(S(=O)(=O)n2cc(CN3CCN(C)CC3)c3cc(F)ccc32)cc1.Cl.Cl`: the Vd turned out to be 3.2 L/kg.
Turning to `COc1cccc2c1c(CN1CCN(C)CC1)cn2S(=O)(=O)c1ccc(C(C)C)cc1.Cl.Cl`, the Vd was found to be 6.1 L/kg.

A further series addresses Cytochrome P450 3A4 (Homo sapiens, UniProt P08684).
Conditions: not given
`CC(C)c1ccc(S(=O)(=O)n2cc(CN3CCN(C)CC3)c3cc(F)ccc32)cc1.Cl.Cl`: the IC50 worked out at 1400 nM.

Another series has as its target T1, 5-hydroxytryptamine receptor 1A (Homo sapiens) (UniProt P08908).
T1 sequence (whole entry): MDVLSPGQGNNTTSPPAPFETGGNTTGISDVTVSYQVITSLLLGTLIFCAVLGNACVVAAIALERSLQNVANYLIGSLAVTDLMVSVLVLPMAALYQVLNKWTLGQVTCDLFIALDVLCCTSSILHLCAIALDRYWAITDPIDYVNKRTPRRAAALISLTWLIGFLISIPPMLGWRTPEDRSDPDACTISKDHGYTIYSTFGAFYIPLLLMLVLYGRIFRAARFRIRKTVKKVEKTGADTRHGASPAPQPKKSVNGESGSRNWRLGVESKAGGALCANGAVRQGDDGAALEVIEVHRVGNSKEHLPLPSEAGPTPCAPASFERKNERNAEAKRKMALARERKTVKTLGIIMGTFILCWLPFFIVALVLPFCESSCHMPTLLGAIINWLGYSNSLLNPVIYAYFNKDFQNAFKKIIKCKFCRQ
Nature of the series: Displacement of [3H]-8-OH-DPAT from recombinant human 5-HT1A receptor expressed in HEK293 EBNA cell membranes after 120 mins by microbeta scintillation counting analysis.
Conditions: not given
`CC(C)c1ccc(S(=O)(=O)n2cc(CN3CCN(C)CC3)c3cc(F)ccc32)cc1.Cl.Cl`: the outcome was inactive.
Regarding `COc1cccc2c1c(CN1CCN(C)CC1)cn2S(=O)(=O)c1ccc(C(C)C)cc1.Cl.Cl`, the result was inactive.

A further series concerns the target T2, 5-hydroxytryptamine receptor 6 (Homo sapiens, UniProt P50406). Kind of series: Antagonist activity at recombinant human 5-HT6 receptor expressed in CHO cells assessed as inhibition of 5-HT stimulated cAMP accumulation after 4 hrs by luciferase reporter gene assay relative to control. The class given is functional, cell-based.
Conditions: not given
The method in brief: (§1)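 Stable CHO line expressing recombinant human 5-HT6 receptor with a pCRE-luciferase reporter, a nonradioactive cell-based format. Output is Kb (nM), the mean of duplicate experiments, with Imax (%) also reported.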
Consider `CC(C)c1ccc(S(=O)(=O)n2cc(CN3CCN(C)CC3)c3cc(F)ccc32)cc1.Cl.Cl`, for which the Imax turned out to be 99%.
Consider `COc1cccc2c1c(CN1CCN(C)CC1)cn2S(=O)(=O)c1ccc(C(C)C)cc1.Cl.Cl`, for which the Imax was 98%.

Tested on in another series: not listed separately
Kind of series: Oral bioavailability in Wistar rat at 10 mg/kg by LC-MS/MS analysis. The following applies: Wistar, in vivo. The class given is ADME, organism-based.
In turn, `CC(C)c1ccc(S(=O)(=O)n2cc(CN3CCN(C)CC3)c3cc(F)ccc32)cc1.Cl.Cl` gave a bioavailability of 91.4%.
On the same count and under the same terms, to `COc1cccc2c1c(CN1CCN(C)CC1)cn2S(=O)(=O)c1ccc(C(C)C)cc1.Cl.Cl` belongs 10.7%.

The target of the next series is 5-hydroxytryptamine receptor 7 (Rattus norvegicus) (UniProt P32305). Nature of the series: Binding affinity to recombinant rat 5-HT7 receptor expressed in CHOK1 cells assessed as inhibition of 5-HT stimulated cAMP accumulation after 4 hrs by luciferase reporter gene assay. The class given is cell-based.
Chain of 5-hydroxytryptamine receptor 7 (Rattus norvegicus) (P32305 whole entry): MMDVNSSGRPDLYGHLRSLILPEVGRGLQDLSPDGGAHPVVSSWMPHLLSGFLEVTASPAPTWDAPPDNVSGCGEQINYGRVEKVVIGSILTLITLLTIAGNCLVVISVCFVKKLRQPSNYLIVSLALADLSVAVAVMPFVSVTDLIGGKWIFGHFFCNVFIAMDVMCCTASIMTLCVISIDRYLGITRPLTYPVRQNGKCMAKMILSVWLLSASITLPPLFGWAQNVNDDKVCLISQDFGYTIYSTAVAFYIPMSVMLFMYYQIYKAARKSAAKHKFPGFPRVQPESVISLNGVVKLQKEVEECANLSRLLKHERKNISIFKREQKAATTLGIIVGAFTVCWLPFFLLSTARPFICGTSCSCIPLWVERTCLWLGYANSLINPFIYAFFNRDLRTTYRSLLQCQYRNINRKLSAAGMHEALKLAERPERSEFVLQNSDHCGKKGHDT
Conditions: not given
With `CC(C)c1ccc(S(=O)(=O)n2cc(CN3CCN(C)CC3)c3cc(F)ccc32)cc1.Cl.Cl`, the result was inactive.
In the case of `COc1cccc2c1c(CN1CCN(C)CC1)cn2S(=O)(=O)c1ccc(C(C)C)cc1.Cl.Cl`, the outcome was inactive.

Tested on in the next series: not listed separately
Nature of the series: AUC (0 to t) in Wistar rat at 10 mg/kg, po by LC-MS/MS analysis. The note with it: Wistar, in vivo. The class given is ADME, organism-based.
`CC(C)c1ccc(S(=O)(=O)n2cc(CN3CCN(C)CC3)c3cc(F)ccc32)cc1.Cl.Cl` gave an AUC(0-t) of 7740 ng·h/mL.
Consider `COc1cccc2c1c(CN1CCN(C)CC1)cn2S(=O)(=O)c1ccc(C(C)C)cc1.Cl.Cl`, for which the AUC(0-t) was 138 ng·h/mL.

Another series deals with T2, 5-hydroxytryptamine receptor 6. Nature of the series: Antagonist activity at recombinant human 5-HT6 receptor expressed in CHO cells assessed as inhibition of 5-HT stimulated cAMP accumulation after 4 hrs by luciferase reporter gene assay. It counts as functional, cell-based.
Conditions: not given
The method in brief: as §1
With `CC(C)c1ccc(S(=O)(=O)n2cc(CN3CCN(C)CC3)c3cc(F)ccc32)cc1.Cl.Cl`, the Kb came out at 14 nM.
Consider `COc1cccc2c1c(CN1CCN(C)CC1)cn2S(=O)(=O)c1ccc(C(C)C)cc1.Cl.Cl`, for which the Kb is 9.8 nM.

The target of another series is Cytochrome P450 2D6 (Homo sapiens, UniProt P10635). Nature of the series: Inhibition of CYP2D6 in human liver microsomes in presence of NADPH by LC-MS/MS analysis.
Chain of Cytochrome P450 2D6 (P10635 whole entry): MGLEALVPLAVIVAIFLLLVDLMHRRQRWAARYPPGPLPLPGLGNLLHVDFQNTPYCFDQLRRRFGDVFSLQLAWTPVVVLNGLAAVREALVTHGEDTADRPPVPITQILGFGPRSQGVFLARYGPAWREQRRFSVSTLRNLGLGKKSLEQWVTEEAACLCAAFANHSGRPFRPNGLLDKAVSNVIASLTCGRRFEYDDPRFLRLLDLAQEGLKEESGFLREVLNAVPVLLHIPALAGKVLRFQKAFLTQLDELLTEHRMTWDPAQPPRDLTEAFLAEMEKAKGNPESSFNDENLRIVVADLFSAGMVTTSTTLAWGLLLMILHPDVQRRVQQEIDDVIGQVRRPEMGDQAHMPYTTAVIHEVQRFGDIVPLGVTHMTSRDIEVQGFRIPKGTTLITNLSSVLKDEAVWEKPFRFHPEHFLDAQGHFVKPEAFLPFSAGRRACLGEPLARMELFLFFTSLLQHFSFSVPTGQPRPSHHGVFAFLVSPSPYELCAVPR
Conditions: not given
In the case of `CC(C)c1ccc(S(=O)(=O)n2cc(CN3CCN(C)CC3)c3cc(F)ccc32)cc1.Cl.Cl`, the IC50 turned out to be 7700 nM.
On the same count and under the same terms, to `COc1cccc2c1c(CN1CCN(C)CC1)cn2S(=O)(=O)c1ccc(C(C)C)cc1.Cl.Cl` belongs 9700 nM.

The next series deals with Rattus norvegicus. Kind of series: Reversal of time-induced amnesia in Wistar rat at 10 mg/kg, po administered 60 mins prior to testing measured for 3 mins by object recognition test. The class given is functional, organism-based.
Conditions: not given
The method in brief: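 Time-induced object recognition task in rats. Oral dosing at 1, 3 and 10 mg/kg given 60 min before the test; vehicle water for injection 1 mL/kg p.o.; n = 7−12/group. Exploration of novel versus familiar object compared by paired t-test.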
Consider `CC(C)c1ccc(S(=O)(=O)n2cc(CN3CCN(C)CC3)c3cc(F)ccc32)cc1.Cl.Cl`, for which the outcome was Active.

Tested on in another series: not listed separately
Kind of series: Clearance in Wistar rat at 10 mg/kg, iv by LC-MS/MS analysis. The class given is ADME, organism-based. The following applies: in vivo.
In the case of `CC(C)c1ccc(S(=O)(=O)n2cc(CN3CCN(C)CC3)c3cc(F)ccc32)cc1.Cl.Cl`, the clearance was determined as 19.5 mL/min/kg.
The same measure, in the same setting: the result for `COc1cccc2c1c(CN1CCN(C)CC1)cn2S(=O)(=O)c1ccc(C(C)C)cc1.Cl.Cl` reads 65 mL/min/kg.

Tested on in another series: not listed separately
Nature of the series: Ratio of drug uptake in Wistar rat brain to plasma at 10 mg/kg, po by LC-MS/MS analysis. It counts as ADME, organism-based. The following applies: read-out: BPR.
Consider `CC(C)c1ccc(S(=O)(=O)n2cc(CN3CCN(C)CC3)c3cc(F)ccc32)cc1.Cl.Cl`, for which the Kp stood at 0.95.

A further series concerns the target T2, 5-hydroxytryptamine receptor 6. Kind of series: Displacement of [3H]-LSD from recombinant human 5-HT6 receptor expressed in HEK293 cells after 60 mins. The class given is cell-based.
Conditions: not given
With `CC(C)c1ccc(S(=O)(=O)n2cc(CN3CCN(C)CC3)c3cc(F)ccc32)cc1.Cl.Cl`, the Ki is 4 nM.
As for `COc1cccc2c1c(CN1CCN(C)CC1)cn2S(=O)(=O)c1ccc(C(C)C)cc1.Cl.Cl`, the Ki was 11.6 nM.

A further series deals with 5-hydroxytryptamine receptor 2A (Homo sapiens) (UniProt P28223). Kind of series: Displacement of [3H]-Ketanserine from recombinant human 5-HT2A receptor expressed in CHOK1 cell membranes after 60 mins by microbeta scintillation counting analysis.
Chain of 5-hydroxytryptamine receptor 2A (Homo sapiens) (P28223 whole entry): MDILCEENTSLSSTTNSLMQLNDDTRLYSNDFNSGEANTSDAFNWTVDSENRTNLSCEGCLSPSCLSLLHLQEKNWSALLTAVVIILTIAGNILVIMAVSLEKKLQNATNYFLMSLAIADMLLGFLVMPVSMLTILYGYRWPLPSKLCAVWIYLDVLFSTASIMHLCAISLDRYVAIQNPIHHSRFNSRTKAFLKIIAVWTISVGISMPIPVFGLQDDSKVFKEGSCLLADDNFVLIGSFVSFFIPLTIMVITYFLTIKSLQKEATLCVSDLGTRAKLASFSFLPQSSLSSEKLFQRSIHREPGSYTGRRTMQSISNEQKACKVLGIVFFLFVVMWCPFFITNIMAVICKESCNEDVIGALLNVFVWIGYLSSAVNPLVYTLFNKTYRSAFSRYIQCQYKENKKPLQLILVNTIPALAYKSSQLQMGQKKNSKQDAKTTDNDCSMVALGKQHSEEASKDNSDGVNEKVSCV
Conditions: not given
With `CC(C)c1ccc(S(=O)(=O)n2cc(CN3CCN(C)CC3)c3cc(F)ccc32)cc1.Cl.Cl`, the result was Active.
Consider `COc1cccc2c1c(CN1CCN(C)CC1)cn2S(=O)(=O)c1ccc(C(C)C)cc1.Cl.Cl`, for which the outcome was Active.

Tested on in a further series: not listed separately
Kind of series: Half life in Wistar rat at 10 mg/kg, iv by LC-MS/MS analysis. The class given is ADME, organism-based. The note with it: in vivo.
For the compound `CC(C)c1ccc(S(=O)(=O)n2cc(CN3CCN(C)CC3)c3cc(F)ccc32)cc1.Cl.Cl`, the half-life is 1.93 h.
`COc1cccc2c1c(CN1CCN(C)CC1)cn2S(=O)(=O)c1ccc(C(C)C)cc1.Cl.Cl` had a half-life of 2.12 h.

Tested on in the next series: not listed separately
Kind of series: Cmax in Wistar rat at 10 mg/kg, po by LC-MS/MS analysis. The arrangement: dose 10 mg/kg, route oral. The following applies: in vivo. The class given is ADME, organism-based.
For `CC(C)c1ccc(S(=O)(=O)n2cc(CN3CCN(C)CC3)c3cc(F)ccc32)cc1.Cl.Cl`, the highest level (Cmax) was 1900 ng/mL.
Take `COc1cccc2c1c(CN1CCN(C)CC1)cn2S(=O)(=O)c1ccc(C(C)C)cc1.Cl.Cl`: the Cmax came to 45.6 ng/mL.

Another series has as its target 5-hydroxytryptamine receptor 4 (Homo sapiens) (UniProt Q13639). Kind of series: Displacement of [3H]-GR113808 from recombinant human 5-HT4B receptor expressed in Chem1 cell membranes after 120 mins by microbeta scintillation counting analysis.
Conditions: not given
On to `CC(C)c1ccc(S(=O)(=O)n2cc(CN3CCN(C)CC3)c3cc(F)ccc32)cc1.Cl.Cl`, for which the outcome was inactive.
For `COc1cccc2c1c(CN1CCN(C)CC1)cn2S(=O)(=O)c1ccc(C(C)C)cc1.Cl.Cl`, the outcome was inactive.

A further series deals with T3, 5-hydroxytryptamine receptor 2C (Homo sapiens) (UniProt P28335).
T3 sequence (whole entry): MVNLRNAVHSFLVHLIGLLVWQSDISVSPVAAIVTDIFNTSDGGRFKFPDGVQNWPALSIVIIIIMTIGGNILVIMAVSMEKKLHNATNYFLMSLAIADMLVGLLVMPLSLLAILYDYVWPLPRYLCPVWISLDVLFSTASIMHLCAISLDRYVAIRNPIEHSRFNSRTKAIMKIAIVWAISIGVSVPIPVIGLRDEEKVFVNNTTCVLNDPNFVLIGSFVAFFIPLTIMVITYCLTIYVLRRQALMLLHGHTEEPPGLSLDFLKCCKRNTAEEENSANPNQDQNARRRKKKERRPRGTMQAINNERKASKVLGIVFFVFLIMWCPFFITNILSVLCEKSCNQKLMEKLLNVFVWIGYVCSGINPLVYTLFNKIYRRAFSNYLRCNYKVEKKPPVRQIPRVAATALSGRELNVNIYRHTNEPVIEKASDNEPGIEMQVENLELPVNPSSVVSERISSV
Kind of series: Displacement of [3H]-Mesulergine from recombinant human 5-HT2C receptor expressed in HEK293 cell membranes after 180 mins by microbeta scintillation counting analysis.
Conditions: not given
Turning to `CC(C)c1ccc(S(=O)(=O)n2cc(CN3CCN(C)CC3)c3cc(F)ccc32)cc1.Cl.Cl`, the outcome was inactive.
In the case of `COc1cccc2c1c(CN1CCN(C)CC1)cn2S(=O)(=O)c1ccc(C(C)C)cc1.Cl.Cl`, the result was inactive.
